Results collected from several papers.
Each line is one published result; the experiments were not run side by side.
Target: Cyclin-dependent kinase 15 (CDK15, Homo sapiens, UniProt Q96Q40)

| SMILES | assay | conditions | remaining binding |
| --- | --- | --- | --- |
| Cc1nc(N2CC[C@@H](O)C2)ncc1-c1cc(C(F)(F)F)cc2[nH]ncc12 | binding, competition with immobilised ligand | 1 µM | 81% |
| CN(CCCC(F)(F)F)c1nccc(-c2cnn3ncccc23)n1 | binding | 1 µM | 100% |
| COc1cnc(Nc2cccc(S(N)(=O)=O)c2)nc1N1CCN(c2ccccc2)CC1 | binding, competition with immobilised ligand | 1 µM | 93% |
| CCOC(=O)c1cc2cc(-c3cc(C(=O)NCc4ccc(C(=O)O)cc4)nn3C)ccc2[nH]1 | cell-free assay, competition with immobilised ligand | 0.1 µM | 93% |
| N[C@@H]1CCN(c2nccc(-c3cnn4ncccc34)n2)C1 | binding | 1 µM | 100% |
| O=C(c1ccc(Nc2ncc(Cl)c(-c3cc4ccccc4s3)n2)cc1)N1CCC(N2CCCC2)CC1 | binding, competition with immobilised ligand | 1 µM | 70% |
| CCS(=O)(=O)c1cc2cc(C[C@@](O)(CC(C)(C)c3ccc(F)cc3C(N)=O)C(F)(F)F)[nH]c2cn1 | cell-free assay, competition with immobilised ligand | 1 µM | 59% |
| CN(C)c1ncc(F)c(-c2cnn3ncccc23)n1 | binding | 1 µM | 100% |
| C[C@@H](c1ccc(-n2cnc3c(N)ncnc32)cc1)N1CCc2nn(C)c(Cc3ccccc3)c2C1=O | binding, competition with immobilised ligand | 0.1 µM | 86% |
| CNC(=O)[C@@H]1CC[C@@H](n2c(-c3ccc4cnccc4c3)nc3ccc(C(=O)NCc4cccc(C(N)=O)c4)cc32)C1 | binding, competition with immobilised ligand | 1 µM | 100% |
| CN(C)c1nccc(-c2cnn3ncccc23)n1 | binding | 1 µM | 100% |
| Nc1ncc2c(n1)-c1c([nH]c3ccc(C#CC4CC4)cc13)CCCC2 | binding, competition with immobilised ligand | 1 µM | 96% |
| Cc1cnc(Nc2ccc(C(=O)N3CCC(N4CCCC4)CC3)cc2)nc1-c1cc2ccccc2s1 | binding, competition with immobilised ligand | 1 µM | 99% |
| C[C@H]1CCN(c2nccc(-c3cnn4ncccc34)n2)C1 | binding | 1 µM | 56% |
| O=C(Nc1c[nH]nc1C(=O)NC1CCNCC1)c1cc(F)cc(F)c1 | binding, competition with immobilised ligand | 1 µM | 79% |
| CCc1ccccc1C(=O)Nc1n[nH]c2c(C)c(F)c(C3C(C#N)=C(C)N(C)C(C)=C3C#N)cc12 | cell-free assay, competition with immobilised ligand | 1 µM | 95% |
| FC(F)(F)Oc1cccc(-c2cnc3ccc(-c4ccncc4)nn23)c1 | cell-free assay, competition with immobilised ligand | 5 µM | 63% |
| c1cnn2ncc(-c3ccnc(N4CCC45COC5)n3)c2c1 | binding | 1 µM | 85% |
| O=S(=O)(NC1CCC(c2cc(F)ccc2F)(S(=O)(=O)c2ccc(Cl)cc2)CC1)C(F)(F)F (stereo not shown) | cell-free assay, competition with immobilised ligand | 1 µM | 100% |
| O=C(c1ccc(Nc2ncc(Cl)c(-c3ccc(Cl)s3)n2)cc1)N1CCC(N2CCCC2)CC1 | binding, competition with immobilised ligand | 1 µM | 43% |
| O=C(NCCCC1CCCCC1)c1ccc(CNC(=O)c2cnn(-c3ccccc3)c2C(F)(F)F)cc1 | cell-free assay, competition with immobilised ligand | 0.1 µM | 77% |
| COc1ncc2cc3ccccc3nc2c1C#N | cell-free assay, competition with immobilised ligand | 5 µM | 99% |
